Assay results taken from ChEMBL document CHEMBL2331332 (J Med Chem, 2013).

Key:
[1] = target: T1, Prostaglandin E synthase (Homo sapiens, UniProt O14684); test: Inhibition of full-length microsomal PGES-1 (unknown origin) expressed in Escherichia coli Rosetta(DE3) using PGH2 as substrate assessed as inhibition of PGH2 conversion to PGE2 incubated 15 mins prior to substrate addition measured after 1 min by EIA
T1 sequence (O14684 whole entry): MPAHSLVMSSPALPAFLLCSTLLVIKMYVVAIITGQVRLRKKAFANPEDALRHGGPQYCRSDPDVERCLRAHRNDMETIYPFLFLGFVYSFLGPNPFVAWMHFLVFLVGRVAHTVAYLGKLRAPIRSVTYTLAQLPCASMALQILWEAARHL
Outline: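 Reactions used 2.5 mM cofactor and 17 μM PGH2 for 1 min at 4 °C, then were stopped, and PGE2 was quantified by EIA. IC50 came from dose-response curves. Mean ± SEM, n = 3.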

[2] = target: T2, Polyunsaturated fatty acid 5-lipoxygenase (Homo sapiens) (UniProt P09917); test: Inhibition of 5-LOX-mediated LTB4 formation in human whole blood at 10 uM incubated for 20 mins prior to substrate addition measured after 0.5 hrs by EIA in presence of calcium ionophore A23187
T2 sequence (whole entry): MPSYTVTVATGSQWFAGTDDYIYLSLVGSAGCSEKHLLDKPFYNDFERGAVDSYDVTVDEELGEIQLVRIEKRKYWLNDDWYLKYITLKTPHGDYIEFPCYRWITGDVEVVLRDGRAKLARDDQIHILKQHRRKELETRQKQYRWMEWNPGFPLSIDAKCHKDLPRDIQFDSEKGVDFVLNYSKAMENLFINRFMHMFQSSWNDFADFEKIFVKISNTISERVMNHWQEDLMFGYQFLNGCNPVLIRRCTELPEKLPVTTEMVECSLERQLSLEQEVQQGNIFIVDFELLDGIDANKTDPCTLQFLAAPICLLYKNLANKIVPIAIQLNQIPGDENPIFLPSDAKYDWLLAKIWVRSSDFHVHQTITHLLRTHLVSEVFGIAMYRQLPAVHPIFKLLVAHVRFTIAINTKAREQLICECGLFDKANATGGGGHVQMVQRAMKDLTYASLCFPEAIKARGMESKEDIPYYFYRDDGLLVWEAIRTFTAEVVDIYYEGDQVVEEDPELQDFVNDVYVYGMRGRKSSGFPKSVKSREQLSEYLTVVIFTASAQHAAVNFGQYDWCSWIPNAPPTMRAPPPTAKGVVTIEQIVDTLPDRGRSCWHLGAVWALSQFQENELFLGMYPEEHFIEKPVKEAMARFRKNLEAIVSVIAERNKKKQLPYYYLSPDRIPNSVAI
Outline: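 Human whole blood was stimulated with calcium ionophore A23187 (final 20 μg/mL) for 0.5 h at 37 °C to induce LTB4 formation. Compounds were tested at 10 μM.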

[3] = target: T1, Prostaglandin E synthase; test: Inhibition of PGES-1 in human whole blood assessed as LPS-induced PGE2 formation incubated for 15 mins prior to LPS addition measured after 24 hrs by EIA
Outline: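 Fresh heparinized blood came from healthy volunteers free of NSAIDs for at least 14 days. It was preincubated 15 min at 37 °C with compound or DMSO vehicle. LPS (final 100 μg/mL) was then added for 24 h at 37 °C. Plasma was obtained by centrifugation at 4 °C, and PGE2 was read by EIA.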

[4] = test system: Prostaglandin G/H synthase 1 (COX-1); test: Inhibition of COX-1 (unknown origin)-mediated TMPD oxidation using PGG2 as substrate at 100 uM incubated 15 mins prior to substrate addition measured after 36 secs by spectrophotometric analysis; conditions: Homo sapiens
[5] = target: T2, Polyunsaturated fatty acid 5-lipoxygenase (Homo sapiens); test: Inhibition of 5-LOX (unknown origin) at 10 uM by human whole blood LTB4 assay
[6] = test system: Prostaglandin G/H synthase 2 (COX-2); test: Inhibition of COX-2 (unknown origin)-mediated TMPD oxidation using PGG2 as substrate at 100 uM incubated 15 mins prior to substrate addition measured after 36 secs by spectrophotometric analysis; conditions: Homo sapiens

| SMILES | IC50 [1] [nM] | IC50 [3] [nM] | other results |
| --- | --- | --- | --- |
| Cn1c(=O)c(/C(=N/Nc2ccc([N+](=O)[O-])cc2[N+](=O)[O-])c2nnn[nH]2)c(O)c2ccccc21 | 1700 | > 200000 |  |
| COc1cc(NC(=O)c2nn3c(C(F)(F)F)cc(-c4ccc(Br)cc4)nc3c2Cl)cc([N+](=O)[O-])c1 | 9.7 | 8500 | inhibition [2]: < 1%; inhibition [4]: < 1%; inhibition [5]: 39%; inhibition [6]: -2.2% |
| Cc1ccc(Cl)c(NC(=O)CSc2nnc(CNc3c(C)cccc3C)n2C)c1 | 200 |  |  |
| Cc1ccc([N+](=O)[O-])cc1NC(=O)CSc1nnc(CC(=O)Nc2ccccc2)n1C | 100 |  |  |
| CC1=NN(c2ccc(Cl)c(Cl)c2)C(=O)/C1=C/c1cc(Br)ccc1OCC(=O)O | 170 | 18500 |  |
| CCOC(=O)c1ccc(NC(=O)CSc2nnc(CNc3c(C)cccc3C)n2C)cc1 | 5400 |  |  |
| C=CCn1c(CNc2c(C)cccc2C)nnc1SCC(=O)Nc1ccccc1C | 12600 |  |  |
| COc1ccc(CN2C(=O)/C(=C/c3ccc(OCc4ccc([N+](=O)[O-])cc4)c(Br)c3)S/C2=N\c2ccccc2)cc1 | 38 | 120000 |  |
| Cc1ccc([N+](=O)[O-])cc1NC(=O)CSc1nnc(CNc2c(C)cccc2C)n1C | 9.3 | 700 | inhibition [2]: < 1%; inhibition [4]: < 1%; inhibition [5]: 8%; inhibition [6]: < 1% |
| CCn1c(CNc2ccc(C)cc2C)nnc1SCC(=O)Nc1ccc(C)cc1 | 5100 |  |  |
| Cc1ccc(C)c(NC(=O)CSc2nnc(CNc3c(C)cccc3C)n2C)c1 | 3600 |  |  |
| Cc1ccc([N+](=O)[O-])cc1NC(=O)CSc1nnc(CNC(=O)COc2c(C)cccc2C)n1C | 710 |  |  |
| CC(c1ccccc1)N1C(=O)c2ccc(C(=O)Nc3cc(Cl)ccc3C(=O)O)cc2C1=O (configuration not stated) | 2 | 1400 | inhibition [2]: < 1%; inhibition [5]: < 1% |
| CCn1c(CNC(=O)c2ccc(C)cc2)nnc1SCC(=O)Nc1cc([N+](=O)[O-])ccc1C | 54 |  |  |
| Cc1ccc2[nH]c3c(c2c1)CCC/C3=N\N=C1/CCCc2c1[nH]c1ccc(C)cc21 | 5000 | > 200000 |  |
| Cc1ccc([N+](=O)[O-])cc1NC(=O)CSc1nnc(CSCc2ccccc2)n1C | 240 |  |  |
| Cc1cc(C)c2oc(-c3ccc(C)c(NC(=O)c4cccc([N+](=O)[O-])c4)c3)nc2c1 | 4.6 | 6200 | inhibition [2]: < 1%; inhibition [5]: 30% |
| Cc1ccc(N2CCn3c(SCC(=O)Nc4cc(C)ccc4C)nnc32)cc1 | > 100000 |  |  |
| CC1=NN(c2ccc([N+](=O)[O-])cc2)C(=O)/C1=N\Nc1ccccc1C(=O)O | 10 | 17000 | inhibition [2]: < 1%; inhibition [4]: 1%; inhibition [5]: 10%; inhibition [6]: 2.5% |
| COc1cc(-c2cc(C(=O)O)c3c(ccc4ccccc43)n2)ccc1OCCCC#N | 1.1 | 4400 | inhibition [2]: < 1%; inhibition [4]: 4.1%; inhibition [5]: < 1%; inhibition [6]: 1% |
| Cc1nc2sc3c(c2c(=O)n1/N=C/c1cc([N+](=O)[O-])cc([N+](=O)[O-])c1O)CCCC3 | 1800 | 130000 |  |
| C/C(=N\NC(=O)c1ccc([N+](=O)[O-])c(C)c1)c1cccc(NC(=O)COc2ccc(Cl)cc2Cl)c1 | 57 | 66000 |  |
| COc1ccc(OC)c(NC(=O)CSc2nnc(CNc3c(C)cccc3C)n2C)c1 | 930 |  |  |
| Cc1ccc([N+](=O)[O-])cc1NC(=O)CSc1nnc(-c2ccccc2C)n1C | 54500 |  |  |
| Cc1ccc([N+](=O)[O-])cc1NC(=O)CSc1nnc(CNc2ccc(Cl)cc2)n1C | 33 |  |  |

Now from value to compound, other results behind:

| IC50 [1] [nM] | IC50 [3] [nM] | SMILES | other results |
| --- | --- | --- | --- |
| 6.5 | 8500 | Clc1ccc(/C=C/c2cc(-c3ccc(-c4ccccc4)cc3)nc3ccc4ccccc4c23)cc1 | inhibition [2]: < 1%; inhibition [4]: < 1%; inhibition [5]: 10%; inhibition [6]: 1.8% |
| 10400 |  | O=C(CSc1nc(-c2ccccc2)c(-c2ccccc2)[nH]1)c1ccccc1 |  |
| 100 | > 200000 | CCn1c2ccccc2c2cc(-c3cc(C(=O)O)c4c(ccc5ccccc54)n3)ccc21 |  |
| 1600 | > 200000 | C=CCSc1nnc2c(n1)OC(c1ccc(-c3cccc([N+](=O)[O-])c3)o1)Nc1ccccc1-2 (configuration not stated) |  |
| > 100000 |  | Clc1ccc(CSc2nnc(-c3ccccc3)c(-c3ccccc3)n2)cc1 |  |
| 9600 |  | O=C(CSc1nnc(-c2ccccc2)c(-c2ccccc2)n1)c1cccs1 |  |
| 480 |  | Cc1ccc(-c2nnc(SCC(=O)c3c[nH]c4ccccc34)nc2-c2ccc(C)cc2)cc1 |  |
| 17800 |  | CC(C)(C)C(=O)CSc1nnc(-c2ccccc2)c(-c2ccccc2)n1 |  |
| 5000 |  | COc1ccc(C(=O)CSc2nnc(-c3ccco3)c(-c3ccco3)n2)cc1 |  |
| 290 |  | O=C1COc2ccc(C(=O)CSc3nnc(-c4ccccc4)c(-c4ccccc4)n3)cc2N1 |  |
| 13600 |  | Cc1ccc(C)c(NC(=O)CSc2nnc(CNc3c(C)cccc3C)n2-c2ccccc2)c1 |  |
| 32500 |  | O=C(CSc1ncc(-c2ccccc2)nn1)c1ccccc1 |  |
| 9200 |  | Cc1cccc(C)c1NCc1nnc(SCC(=O)Nc2ccc(F)cc2)n1-c1ccccc1 |  |
| 910 |  | C=CCn1c(SCC(=O)c2ccc3c(c2)Cc2ccccc2-3)nnc1-c1ccc(OC)cc1 |  |
| 1200 | 160000 | Cc1ccc(C(=O)O)cc1-c1ccc(/C=C2\SC(=O)N(CC(=O)Nc3ccccc3)C2=O)o1 |  |
| 32900 |  | CCCCCCCCCSc1nnc(-c2ccc(OC)cc2)c(-c2ccc(OC)cc2)n1 |  |
| 13900 |  | O=C(CSc1nnc(-c2ccccc2)c(-c2ccccc2)n1)C12CC3CC(CC(C3)C1)C2 |  |
| 45400 |  | CCCCCCCSc1nnc(-c2ccc(OC)cc2)c(-c2ccc(OC)cc2)n1 |  |
| 500 |  | O=C(CSc1nnc(-c2ccccc2)c(-c2ccccc2)n1)c1c[nH]c2ccccc12 |  |
| 2500 |  | O=C(CSc1nnc(-c2ccccc2)c(-c2ccccc2)n1)c1ccccc1 |  |
| 1700 | 200000 | O=C(COC(=O)c1ccc2c(c1)C(=O)N(c1ccc(Oc3ccccc3)cc1)C2=O)c1ccc(Br)cc1 |  |
| 1000 |  | COc1ccc(C(=O)CSc2nnc(-c3ccc(OC)cc3)c(-c3ccc(OC)cc3)n2)cc1 |  |
| 19400 |  | Cc1cccc(C)c1NCc1nnc(SCc2ccc(Cl)cc2)n1-c1ccccc1 |  |
| 3100 |  | COc1ccc(-c2nnc(SCC(=O)Nc3ccc(Cl)cc3)nc2-c2ccc(OC)cc2)cc1 |  |
| 7500 |  | CCn1c(CNc2ccc(C)cc2C)nnc1SCC(=O)c1ccc(C)cc1 |  |
| 640 |  | Cc1ccc(-c2nnc(SCC(=O)c3ccc(CC(N)=O)s3)nc2-c2ccc(C)cc2)cc1 |  |
| 2100 |  | Cc1[nH]c2ccccc2c1C(=O)C(C)Sc1nnc(-c2ccccc2)c(-c2ccccc2)n1 (configuration not stated) |  |
| 800 |  | Cc1ccc([N+](=O)[O-])cc1NC(=O)CSc1nnc(Cc2ccccc2)n1C |  |
| 50800 |  | O=C(CCCSc1nnc(-c2ccccc2)c(-c2ccccc2)n1)c1ccccc1 |  |
| 100 | 200000 | O=C(N/N=C/c1ccc([N+](=O)[O-])cc1)c1cc(OCc2ccccc2)c(OCc2ccccc2)c(OCc2ccccc2)c1 |  |
